# Laboratory results published in ChEMBL document CHEMBL4689842, “EUbOPEN Chemogenomics Library wave 1” (2021).
# System: Fibroblast
# Experiment: Multiplex assay against human fibroblast
# Format: toxicity, cell-based
# Summary of the method: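 Cells were classed with CellPathfinder machine-learning gating, first as Hoechst high-intensity objects or normal cells, then (normal cells) as healthy, pyknosed or fragmented nuclei, and finally (pyknosed cells) as mitotic or apoptotic. Staining of live cells at seeding used Hoechst33342, BioTracker Green Microtubule Cytoskeleton Dye, MitoTracker Red and Annexin V Alexa Fluor 680, with imaging on a CQ1 microscope at 37°C and 5% CO2 after compound addition. Tubulin, mitochondrial-mass and membrane-permeability phenotypes are per cents of healthy-nucleus cells.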
# [1] = 12 h, 1 µM, compound concentration 1 uM, replicate 1
# [2] = 12 h, 1 µM, compound concentration 1 uM, replicate 2
# [3] = 12 h, 10 µM, compound concentration 10 uM, replicate 1
# [4] = 12 h, 10 µM, compound concentration 10 uM, replicate 2
# [5] = 24 h, 1 µM, compound concentration 1 uM, replicate 1
# [6] = 24 h, 1 µM, compound concentration 1 uM, replicate 2
# [7] = 24 h, 10 µM, compound concentration 10 uM, replicate 1
compound,measurement,setting,value
CN(c1cc(C(F)(F)F)nc(OCCC(=O)O)n1)c1cccc2c1CCC2,Population Apoptotic (%),[1],70%
same,Population Fragmented Nuclei (%),[1],18%
same,Population Healthy Nuclei (%),[1],47%
same,Population Hoechst High Intensity Objects (%),[1],11%
same,Population Membrane Permeable-Phenotype (%),[1],17%
same,Population Mitochondria Different-Phenotype (%),[1],6%
same,Population Mitotic Cells (%),[1],29%
same,Population Normal (%),[1],88%
same,Population Pyknosed Nuclei (%),[1],33%
same,Population Tubulin-Different-Phenotype (%),[1],27%
same,Total Cell Count,[1],136
same,Population Apoptotic (%),[2],0%
same,Population Fragmented Nuclei (%),[2],9%
same,Population Healthy Nuclei (%),[2],80%
same,Population Hoechst High Intensity Objects (%),[2],12%
same,Population Membrane Permeable-Phenotype (%),[2],4%
same,Population Mitochondria Different-Phenotype (%),[2],20%
same,Population Mitotic Cells (%),[2],100%
same,Population Normal (%),[2],87%
same,Population Pyknosed Nuclei (%),[2],9%
same,Population Tubulin-Different-Phenotype (%),[2],28%
same,Total Cell Count,[2],65
same,Population Apoptotic (%),[3],61%
same,Population Fragmented Nuclei (%),[3],23%
same,Population Healthy Nuclei (%),[3],49%
same,Population Hoechst High Intensity Objects (%),[3],11%
same,Population Membrane Permeable-Phenotype (%),[3],25%
same,Population Mitochondria Different-Phenotype (%),[3],6%
same,Population Mitotic Cells (%),[3],38%
same,Population Normal (%),[3],88%
same,Population Pyknosed Nuclei (%),[3],27%
same,Population Tubulin-Different-Phenotype (%),[3],26%
same,Total Cell Count,[3],172
same,Population Apoptotic (%),[4],0%
same,Population Fragmented Nuclei (%),[4],13%
same,Population Healthy Nuclei (%),[4],86%
same,Population Hoechst High Intensity Objects (%),[4],14%
same,Population Membrane Permeable-Phenotype (%),[4],4%
same,Population Mitochondria Different-Phenotype (%),[4],10%
same,Population Mitotic Cells (%),[4],0%
same,Population Normal (%),[4],85%
same,Population Pyknosed Nuclei (%),[4],0%
same,Population Tubulin-Different-Phenotype (%),[4],30%
same,Total Cell Count,[4],71
same,Population Apoptotic (%),[5],54%
same,Population Fragmented Nuclei (%),[5],26%
same,Population Healthy Nuclei (%),[5],46%
same,Population Hoechst High Intensity Objects (%),[5],11%
same,Population Membrane Permeable-Phenotype (%),[5],28%
same,Population Mitochondria Different-Phenotype (%),[5],7%
same,Population Mitotic Cells (%),[5],45%
same,Population Normal (%),[5],88%
same,Population Pyknosed Nuclei (%),[5],27%
same,Population Tubulin-Different-Phenotype (%),[5],30%
same,Total Cell Count,[5],129
same,Population Apoptotic (%),[6],0%
same,Population Fragmented Nuclei (%),[6],4%
same,Population Healthy Nuclei (%),[6],95%
same,Population Hoechst High Intensity Objects (%),[6],8%
same,Population Membrane Permeable-Phenotype (%),[6],2%
same,Population Mitochondria Different-Phenotype (%),[6],13%
same,Population Mitotic Cells (%),[6],0%
same,Population Normal (%),[6],91%
same,Population Pyknosed Nuclei (%),[6],0%
same,Total Cell Count,[6],68
same,Population Apoptotic (%),[7],56%
same,Population Fragmented Nuclei (%),[7],14%
same,Population Healthy Nuclei (%),[7],60%
same,Population Hoechst High Intensity Objects (%),[7],7%
same,Population Membrane Permeable-Phenotype (%),[7],21%
same,Population Mitochondria Different-Phenotype (%),[7],3%
